# Assays:
# [1] = target: T1, Sphingosine 1-phosphate receptor 1 (Homo sapiens, UniProt P21453); test: In vitro binding affinity towards human Sphingosine 1-phosphate receptor 1 expressed in HEK293T cells using [gamma-35S]-GTP as radioligand; format: cell-based, HEK-293T
# [2] = target: T2, Sphingosine 1-phosphate receptor 2 (Homo sapiens, UniProt O95136); test: In vitro binding affinity towards human Sphingosine 1-phosphate receptor 2 expressed in HEK293T cells using [gamma-35S]-GTP as radioligand; Not active; format: cell-based; details: hek-293t
# [3] = target: T3, Sphingosine 1-phosphate receptor 3 (Homo sapiens, UniProt Q99500); test: In vitro binding affinity towards human Sphingosine 1-phosphate receptor 3 expressed in HEK293T cells using [gamma-35S]-GTP as radioligand; Not active; format: cell-based; details: hek-293t
# [4] = target: T4, Sphingosine 1-phosphate receptor 4 (Homo sapiens, UniProt O95977); test: In vitro binding affinity towards human Sphingosine 1-phosphate receptor 4 expressed in HEK293T cells using [gamma-35S]-GTP as radioligand; format: cell-based, HEK-293T
# T4 sequence (O95977 whole entry): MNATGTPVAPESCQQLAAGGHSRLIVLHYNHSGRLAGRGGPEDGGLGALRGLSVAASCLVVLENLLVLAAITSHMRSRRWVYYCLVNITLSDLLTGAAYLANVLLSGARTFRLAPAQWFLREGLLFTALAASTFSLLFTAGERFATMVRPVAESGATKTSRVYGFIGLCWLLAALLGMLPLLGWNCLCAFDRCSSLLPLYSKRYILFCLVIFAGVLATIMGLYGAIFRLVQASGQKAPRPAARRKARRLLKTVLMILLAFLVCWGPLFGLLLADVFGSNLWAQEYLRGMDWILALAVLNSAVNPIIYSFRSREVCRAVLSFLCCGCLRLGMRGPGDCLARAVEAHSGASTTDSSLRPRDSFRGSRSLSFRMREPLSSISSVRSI
# [5] = target: Sphingosine 1-phosphate receptor 5 (Homo sapiens, UniProt Q9H228); test: In vitro binding affinity towards human Sphingosine 1-phosphate receptor 5 expressed in HEK293T cells using [gamma-35S]-GTP as radioligand; format: cell-based, HEK-293T
# [6] = target: T3, Sphingosine 1-phosphate receptor 3; test: In vitro binding affinity towards human Sphingosine 1-phosphate receptor 3 expressed in HEK293T cells using [gamma-35S]-GTP as radioligand; format: cell-based, HEK-293T
# [7] = target: T1, Sphingosine 1-phosphate receptor 1; test: In vitro binding affinity towards human Sphingosine 1-phosphate receptor 1 expressed in HEK293T cells using [gamma-35S]-GTP as radioligand. (Experiment 2); format: cell-based, HEK-293T
# Procedure, shortened: (§1)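 Membranes were incubated with test lipid in pH 7.5 buffer (HEPES 50 mM, NaCl 100 mM, MgCl2 5 mM) containing saponin, GDP and 0.1 nM [γ-35S]GTP for 30 min at 30 °C. Bound label was separated by GF/C filtration and counted by scintillation. EC50 is the mean of three experiments.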
# [8] = target: T3, Sphingosine 1-phosphate receptor 3; test: In vitro binding affinity towards human Sphingosine 1-phosphate receptor 3 expressed in HEK293T cells using [gamma-35S]-GTP as radioligand (Experiment 2); format: cell-based, HEK-293T; procedure, shortened: as §1
# [9] = target: T4, Sphingosine 1-phosphate receptor 4; test: In vitro binding affinity towards human Sphingosine 1-phosphate receptor 4 expressed in HEK293T cells using [gamma-35S]-GTP as radioligand (Experiment 2); format: cell-based, HEK-293T; procedure, shortened: as §1
# [10] = target: T2, Sphingosine 1-phosphate receptor 2; test: In vitro binding affinity towards human Sphingosine 1-phosphate receptor 2 expressed in HEK293T cells using [gamma-35S]-GTP as radioligand; format: cell-based, HEK-293T
# [11] = target: T3, Sphingosine 1-phosphate receptor 3; test: In vitro binding affinity towards human S1P3 receptor expressed in HEK293T cells using [gamma-35S]-GTP as radioligand; format: cell-based, HEK-293T
# T3 sequence (Q99500 whole entry): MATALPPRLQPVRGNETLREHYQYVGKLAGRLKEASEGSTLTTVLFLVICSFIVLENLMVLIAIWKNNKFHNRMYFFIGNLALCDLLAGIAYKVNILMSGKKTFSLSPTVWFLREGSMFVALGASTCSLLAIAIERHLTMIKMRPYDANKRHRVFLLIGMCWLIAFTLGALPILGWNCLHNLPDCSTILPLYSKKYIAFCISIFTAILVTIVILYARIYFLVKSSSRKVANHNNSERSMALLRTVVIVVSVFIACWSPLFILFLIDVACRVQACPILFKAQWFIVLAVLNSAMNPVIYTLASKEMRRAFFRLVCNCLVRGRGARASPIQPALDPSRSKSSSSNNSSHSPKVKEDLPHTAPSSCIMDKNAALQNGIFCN
# Sequence of Sphingosine 1-phosphate receptor 5 (Q9H228 whole entry): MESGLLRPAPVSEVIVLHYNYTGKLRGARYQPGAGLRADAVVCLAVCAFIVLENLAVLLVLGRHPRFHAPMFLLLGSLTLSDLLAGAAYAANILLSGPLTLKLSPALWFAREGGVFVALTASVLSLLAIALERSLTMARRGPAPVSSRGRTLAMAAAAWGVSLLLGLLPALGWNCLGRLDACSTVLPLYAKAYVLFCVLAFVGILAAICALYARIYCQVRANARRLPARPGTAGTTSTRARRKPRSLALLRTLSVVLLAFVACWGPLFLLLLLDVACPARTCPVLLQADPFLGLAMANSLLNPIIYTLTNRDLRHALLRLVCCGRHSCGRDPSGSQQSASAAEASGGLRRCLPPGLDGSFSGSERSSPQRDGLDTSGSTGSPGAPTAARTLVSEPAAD
# T2 sequence (O95136 whole entry): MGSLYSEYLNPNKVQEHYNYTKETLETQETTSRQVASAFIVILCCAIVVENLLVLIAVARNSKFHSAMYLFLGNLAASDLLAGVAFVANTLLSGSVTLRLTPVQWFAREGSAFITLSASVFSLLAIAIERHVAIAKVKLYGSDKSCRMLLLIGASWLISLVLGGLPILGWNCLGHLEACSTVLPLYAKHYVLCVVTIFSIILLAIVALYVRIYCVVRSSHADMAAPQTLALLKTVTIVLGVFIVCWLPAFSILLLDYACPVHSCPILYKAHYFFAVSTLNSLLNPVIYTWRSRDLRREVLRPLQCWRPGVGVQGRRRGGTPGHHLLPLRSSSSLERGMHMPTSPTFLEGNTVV
# T1 sequence (P21453 whole entry): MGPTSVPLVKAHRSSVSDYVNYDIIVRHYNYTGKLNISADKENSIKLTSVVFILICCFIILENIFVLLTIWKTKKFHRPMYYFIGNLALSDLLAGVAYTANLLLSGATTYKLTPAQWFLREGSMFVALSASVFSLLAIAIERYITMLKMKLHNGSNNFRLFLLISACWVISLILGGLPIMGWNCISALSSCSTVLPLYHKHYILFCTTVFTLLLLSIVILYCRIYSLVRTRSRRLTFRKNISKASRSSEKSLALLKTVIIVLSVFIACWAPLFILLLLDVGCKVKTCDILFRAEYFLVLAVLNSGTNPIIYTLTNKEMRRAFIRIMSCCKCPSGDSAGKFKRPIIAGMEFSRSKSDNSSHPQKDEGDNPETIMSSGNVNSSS
SMILES,EC50 [1] [nM],EC50 [2],EC50 [4] [nM],EC50 [5] [nM],EC50 [6] [nM],also measured
CCCCCCc1ccc(NC(=O)[C@@H](N)COP(=O)(O)O)cc1.O=C(O)C(F)(F)F,550,Not Active,1500,55,–,EC50 [3]: Not Active
CCCCCCc1ccc(NC(=O)[C@H](N)COP(=O)(O)O)cc1.O=C(O)C(F)(F)F,260,Not Active,880,43,–,EC50 [3]: Not Active
CCCCCCCCCCCCC/C=C/[C@@H](O)[C@@H](N)COP(=O)(O)O,–,–,–,–,–,EC50 [7]: 4.5 nM; EC50 [8]: 8.7 nM; EC50 [9]: 270 nM
CCCCCCCCCCCCCCCCNC(=O)[C@@H](N)COP(=O)(O)O,–,–,–,–,–,EC50 [10]: > 5000 nM
CCCCCCCCCCCCCCNC(=O)[C@H](N)COP(=O)(O)O,–,–,–,> 5000,–,–
CCCCCCCCCCCCCCNC(=O)[C@@H](N)COP(=O)(O)O,397,–,–,1610,862,EC50 [10]: 2680 nM

# Further lines, with some results ahead:
EC50 [1] [nM],EC50 [2],EC50 [4] [nM],EC50 [5] [nM],EC50 [6] [nM],SMILES,also measured
130,Not Active,1400,160,740,CCCCCCCCCCCCc1ccc(NC(=O)[C@H](N)COP(=O)(O)O)cc1.O=C(O)C(F)(F)F,–
82,Not Active,–,–,–,CCCCCCCCc1ccc(NC(=O)[C@@H](N)COP(=O)(O)O)cc1.O=C(O)C(F)(F)F,EC50 [11]: 1500 nM
8.6,Not Active,450,41,89,CCCCCCCCCCc1ccc(NC(=O)[C@H](N)COP(=O)(O)O)cc1.O=C(O)C(F)(F)F,–
58,Not Active,–,–,450,CCCCCCCCc1ccc(NC(=O)[C@H](N)COP(=O)(O)O)cc1.O=C(O)C(F)(F)F,–

# From ChEMBL document CHEMBL1136274 (Bioorg Med Chem Lett, 2003)
